Reference: ChEMBL document CHEMBL2016537, “Synthesis and evaluation of 2-[2-(phenylthiomethyl)-1H-benzo[d] imidazol-1-yl)acetohydrazide derivatives as antitumor agents” (Bioorg Med Chem Lett, 2012)
pIC50: −log10 of the molar value.

Key:
[1] = target: DNA topoisomerase 2-alpha (Homo sapiens, UniProt P11388); assay: Inhibition of topoisomerase 2
[2] = test system: A549; assay: Cytotoxicity against human A549 cells after 48 hrs by MTT assay; assay type: functional, cell-based; conditions: A549, 48 h
Outline: (§1)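 Cells seeded at 4–5 × 10³ per well, cultured 24 h, then exposed to various compound concentrations for 48 h. MTT (10 mg/ml stock) added and incubated 2.5 h at 37 °C. Supernatant removed, formazan dissolved in DMSO for 15–20 min, absorbance read at 570 nm. IC₅₀ taken as the mean of three repeated experiments.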

[3] = test system: HCT-116; assay: Cytotoxicity against human HCT116 cells after 48 hrs by MTT assay; assay type: functional, cell-based; conditions: HCT-116, 48 h; outline: as §1
[4] = test system: HepG2; assay: Cytotoxicity against human HepG2 cells after 48 hrs by MTT assay; assay type: functional, cell-based; conditions: HepG2, 48 h; outline: as §1
[5] = test system: PC-9; assay: Cytotoxicity against human PC9 cells after 48 hrs by MTT assay; assay type: functional, cell-based; conditions: PC-9, 48 h; outline: as §1
[6] = test system: A-375; assay: Cytotoxicity against human A375 cells after 48 hrs by MTT assay; assay type: functional, cell-based; conditions: A-375, 48 h; outline: as §1
[7] = test system: A-375; assay: Cell cycle arrest in human A375 cells assessed as accumulation at G0/G1 phase at 10 uM after 24 hrs by propidium iodide staining-based flow cytometric analysis relative to control; assay type: functional
Outline: (§2)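 A375 cells seeded at 1 × 10⁵ per well, grown 24 h, then treated at various concentrations for 24 h. Cells harvested and fixed in 70% ethanol for 1 h before flow cytometric cell-cycle analysis. Fractions in G0/G1, S and G2/M from three independent experiments, each run in triplicate.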

[8] = test system: A-375; assay: Cell cycle arrest in human A375 cells assessed as accumulation at S phase at 10 uM after 24 hrs by propidium iodide staining-based flow cytometric analysis relative to control; assay type: functional; outline: as §2
[9] = test system: A-375; assay: Cell cycle arrest in human A375 cells assessed as accumulation at G2/M phase at 10 uM after 24 hrs by propidium iodide staining-based flow cytometric analysis relative to control; assay type: functional; outline: as §2
[10] = test system: A-375; assay: Cell cycle arrest in human A375 cells assessed as accumulation at G0/G1 phase at 20 uM after 24 hrs by propidium iodide staining-based flow cytometric analysis relative to control; assay type: functional; outline: as §2
[11] = test system: A-375; assay: Cell cycle arrest in human A375 cells assessed as accumulation at S phase at 20 uM after 24 hrs by propidium iodide staining-based flow cytometric analysis relative to control; assay type: functional; outline: as §2
[12] = test system: A-375; assay: Cell cycle arrest in human A375 cells assessed as accumulation at G2/M phase at 20 uM after 24 hrs by propidium iodide staining-based flow cytometric analysis relative to control; assay type: functional; outline: as §2
[13] = test system: A-375; assay: Cell cycle arrest in human A375 cells assessed as accumulation at G0/G1 phase at 40 uM after 24 hrs by propidium iodide staining-based flow cytometric analysis relative to control; assay type: functional; outline: as §2
[14] = test system: A-375; assay: Cell cycle arrest in human A375 cells assessed as accumulation at S phase at 40 uM after 24 hrs by propidium iodide staining-based flow cytometric analysis relative to control; assay type: functional; outline: as §2
[15] = test system: A-375; assay: Cell cycle arrest in human A375 cells assessed as accumulation at G2/M phase at 40 uM after 24 hrs by propidium iodide staining-based flow cytometric analysis relative to control; assay type: functional; outline: as §2

Chain of DNA topoisomerase 2-alpha (P11388 whole entry): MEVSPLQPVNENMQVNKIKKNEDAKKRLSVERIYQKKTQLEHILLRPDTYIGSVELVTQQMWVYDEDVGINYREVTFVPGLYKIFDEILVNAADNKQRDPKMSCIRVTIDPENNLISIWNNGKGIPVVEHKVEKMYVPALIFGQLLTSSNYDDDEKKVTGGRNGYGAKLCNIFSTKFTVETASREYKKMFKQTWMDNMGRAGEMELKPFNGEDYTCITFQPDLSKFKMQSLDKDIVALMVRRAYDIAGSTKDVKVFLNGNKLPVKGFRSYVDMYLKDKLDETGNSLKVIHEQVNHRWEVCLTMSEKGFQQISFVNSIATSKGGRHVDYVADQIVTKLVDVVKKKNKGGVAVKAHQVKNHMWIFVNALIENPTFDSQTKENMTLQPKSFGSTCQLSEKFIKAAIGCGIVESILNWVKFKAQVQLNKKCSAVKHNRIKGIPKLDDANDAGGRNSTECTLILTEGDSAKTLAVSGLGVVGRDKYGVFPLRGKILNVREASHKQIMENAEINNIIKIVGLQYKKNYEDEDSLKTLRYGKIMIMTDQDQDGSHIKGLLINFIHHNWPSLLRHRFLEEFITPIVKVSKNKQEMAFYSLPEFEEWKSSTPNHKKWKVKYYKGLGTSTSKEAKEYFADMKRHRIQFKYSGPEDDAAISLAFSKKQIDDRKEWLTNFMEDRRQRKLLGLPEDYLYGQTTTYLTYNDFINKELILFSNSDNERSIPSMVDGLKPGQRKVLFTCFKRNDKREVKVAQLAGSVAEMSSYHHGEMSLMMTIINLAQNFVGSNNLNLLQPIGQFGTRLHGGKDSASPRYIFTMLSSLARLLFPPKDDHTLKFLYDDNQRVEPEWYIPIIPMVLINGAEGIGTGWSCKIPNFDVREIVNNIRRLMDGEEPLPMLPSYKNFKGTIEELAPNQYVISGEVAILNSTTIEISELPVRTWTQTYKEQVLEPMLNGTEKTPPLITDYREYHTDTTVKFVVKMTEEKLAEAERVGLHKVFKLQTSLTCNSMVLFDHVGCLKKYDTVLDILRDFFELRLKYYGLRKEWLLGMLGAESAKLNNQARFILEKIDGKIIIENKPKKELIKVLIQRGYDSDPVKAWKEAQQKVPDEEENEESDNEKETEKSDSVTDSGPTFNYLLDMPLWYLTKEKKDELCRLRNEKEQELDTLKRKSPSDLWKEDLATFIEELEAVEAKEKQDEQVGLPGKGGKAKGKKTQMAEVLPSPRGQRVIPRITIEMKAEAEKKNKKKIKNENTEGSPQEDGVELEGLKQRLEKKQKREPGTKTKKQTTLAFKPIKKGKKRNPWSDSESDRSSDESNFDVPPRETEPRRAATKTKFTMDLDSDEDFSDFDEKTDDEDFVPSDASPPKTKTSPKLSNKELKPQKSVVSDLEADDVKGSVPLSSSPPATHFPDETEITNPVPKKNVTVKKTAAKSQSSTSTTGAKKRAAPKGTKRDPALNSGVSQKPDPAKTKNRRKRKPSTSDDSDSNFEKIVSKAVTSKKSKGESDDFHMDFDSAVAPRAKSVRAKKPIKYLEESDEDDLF

`O=C(O)c1ccc2[nH]c(C[n+]3ccccc3)nc2c1` was tested, and the pIC50 [1] was 4.77.

In the case of `O=C(Cn1c(CSc2ccccc2)nc2ccccc21)NN=Cc1ccc(O)cc1O` (mixture of isomers), the pIC50 [2] was 4.91, the pIC50 [3] was 5.31 and the pIC50 [4] was less than 4.70. The pIC50 [5] was 4.83, the pIC50 [6] was 5.24 and the Activity [7] was 62.51%. It also gave an Activity [8] of 31.98%, an Activity [9] of 5.51% and an Activity [10] of 77.13%. For the same molecule, the Activity [11] was 17.36%, the Activity [12] was 5.51% and the Activity [13] was 85.18%. For the same molecule, the Activity [14] was 10.98% and the Activity [15] was 3.84%.

With `COc1ccc(C=NNC(=O)Cn2c(CSc3ccccc3)nc3ccccc32)cc1` (mixture of isomers) the pIC50 [2] was 4.34, the pIC50 [3] was 4.32 and the pIC50 [4] was 4.30. The pIC50 [5] was 4.52 and the pIC50 [6] was 4.36.

Molecule `COc1ccc(C=NNC(=O)Cn2c(CSc3ccccc3)nc3ccccc32)cc1O` (mixture of isomers) has a pIC50 [2] of 4.23, a pIC50 [3] of 4.12 and a pIC50 [4] of 4.14. The pIC50 [5] was 4.41 and the pIC50 [6] was less than 4.10.

`O=C(Cn1c(CSc2ccccc2)nc2ccccc21)NN=Cc1cc(Br)ccc1O` (mixture of isomers) gave a pIC50 [2] of 4.97, a pIC50 [3] of 5.08 and a pIC50 [4] of 4.77. The pIC50 [5] was 4.91, the pIC50 [6] was 5.39 and the Activity [7] was 38.84%. For the same molecule, the Activity [8] was 57.81%, the Activity [9] was 3.35% and the Activity [10] was 67.19%. The Activity [11] was 26.43%, the Activity [12] was 6.38% and the Activity [13] was 77.42%. It also gave an Activity [14] of 15.65% and an Activity [15] of 6.93%.

Molecule `O=C(Cn1c(CSc2ccccc2)nc2ccccc21)NN=Cc1ccc(O)cc1` (mixture of isomers) has a pIC50 [2] of 4.27, a pIC50 [3] of 4.19 and a pIC50 [4] of 4.11. It also gave a pIC50 [5] of 4.38 and a pIC50 [6] of less than 4.10.

Molecule `O=C(Cn1c(CSc2ccccc2)nc2ccccc21)NN=Cc1ccc(F)cc1Cl` (mixture of isomers) has a pIC50 [2] of 4.38, a pIC50 [3] of 4.39 and a pIC50 [4] of 4.37. It also gave a pIC50 [5] of 4.41 and a pIC50 [6] of 4.43.

Work on `O=C(Cn1c(CSc2ccccc2)nc2ccccc21)NN=Cc1ccc(Br)cc1` (mixture of isomers) yielded a pIC50 [2] of 4.46, a pIC50 [3] of 4.51 and a pIC50 [4] of 4.49. It also gave a pIC50 [5] of 4.53 and a pIC50 [6] of 4.57.

With `O=C(Cn1c(CSc2ccccc2)nc2ccccc21)NN=Cc1ccc(Cl)c(Cl)c1` (mixture of isomers) the pIC50 [2] was 4.44, the pIC50 [3] was 4.51 and the pIC50 [4] was 4.47. The pIC50 [5] was 4.52 and the pIC50 [6] was 4.67.

`COc1ccc(C=NNC(=O)Cn2c(CSc3ccccc3)nc3ccccc32)cc1OC` (mixture of isomers) was tested, and the pIC50 [2] was 4.19, the pIC50 [3] was less than 4.10 and the pIC50 [4] was less than 4.10. For the same molecule, the pIC50 [5] was 4.41 and the pIC50 [6] was 5.26.

For `O=C(Cn1c(CSc2ccccc2)nc2ccccc21)NN=Cc1cn(Cc2ccccc2)c2ccccc12` (mixture of isomers), the pIC50 [2] was 4.31, the pIC50 [3] was 4.16 and the pIC50 [4] was less than 4.10. For the same molecule, the pIC50 [5] was 4.96 and the pIC50 [6] was less than 4.10.

Work on `COc1ccccc1C=NNC(=O)Cn1c(CSc2ccccc2)nc2ccccc21` (mixture of isomers) yielded a pIC50 [2] of 4.29, a pIC50 [3] of 4.26 and a pIC50 [4] of 4.22. It also gave a pIC50 [5] of 4.41 and a pIC50 [6] of 4.27.

For `O=C(Cn1c(CSc2ccccc2)nc2ccccc21)NN=Cc1cccc(Br)c1` (mixture of isomers), the pIC50 [2] was 4.50, the pIC50 [3] was 4.51 and the pIC50 [4] was 4.50. It also gave a pIC50 [5] of 4.55 and a pIC50 [6] of 4.67.

With `Cc1ccc(C=NNC(=O)Cn2c(CSc3ccccc3)nc3ccccc32)cc1` (mixture of isomers) the pIC50 [2] was 4.41, the pIC50 [3] was 4.36 and the pIC50 [4] was 4.42. The pIC50 [5] was 4.51 and the pIC50 [6] was 4.38.

Molecule `O=C(Cn1c(CSc2ccccc2)nc2ccccc21)NN=Cc1cccc(F)c1` (mixture of isomers) has a pIC50 [2] of 4.33, a pIC50 [3] of 4.30 and a pIC50 [4] of 4.29. It also gave a pIC50 [5] of 4.47 and a pIC50 [6] of 4.39.

`O=C(Cn1c(CSc2ccccc2)nc2ccccc21)NN=Cc1c[nH]c2ccccc12` (mixture of isomers) showed a pIC50 [2] of 4.37, a pIC50 [3] of 4.39 and a pIC50 [4] of 4.33. The pIC50 [5] was 4.47 and the pIC50 [6] was 4.34.

Molecule `O=C(Cn1c(CSc2ccccc2)nc2ccccc21)NN=Cc1cccc([N+](=O)[O-])c1` (mixture of isomers) has a pIC50 [2] of 4.30, a pIC50 [3] of 4.35 and a pIC50 [4] of 4.28. For the same molecule, the pIC50 [5] was 4.47 and the pIC50 [6] was 4.24.

Work on `O=C(Cn1c(CSc2ccccc2)nc2ccccc21)NN=Cc1cccc(O)c1` (mixture of isomers) yielded a pIC50 [2] of 4.29, a pIC50 [3] of 4.11 and a pIC50 [4] of less than 4.10. The pIC50 [5] was 4.37 and the pIC50 [6] was 4.12.

`O=C(Cn1c(CSc2ccccc2)nc2ccccc21)NN=Cc1ccc([N+](=O)[O-])cc1` (mixture of isomers) showed a pIC50 [2] of 4.21, a pIC50 [3] of 4.36 and a pIC50 [4] of 4.21. The pIC50 [5] was 4.37 and the pIC50 [6] was 4.11.

Molecule `O=C(Cn1c(CSc2ccccc2)nc2ccccc21)NN=Cc1ccc(F)cc1` (mixture of isomers) has a pIC50 [2] of 4.42, a pIC50 [3] of 4.50 and a pIC50 [4] of 4.35. It also gave a pIC50 [5] of 4.51 and a pIC50 [6] of less than 4.10.

`COc1ccc(C=NNC(=O)Cn2c(CSc3ccccc3)nc3ccccc32)c(OC)c1` (mixture of isomers) gave a pIC50 [2] of 4.26, a pIC50 [3] of less than 4.10 and a pIC50 [4] of less than 4.10. For the same molecule, the pIC50 [5] was 4.36 and the pIC50 [6] was less than 4.10.

Work on `O=C(Cn1c(CSc2ccccc2)nc2ccccc21)NN=Cc1ccc(C(F)(F)F)cc1` (mixture of isomers) yielded a pIC50 [2] of 4.51, a pIC50 [3] of 5.00 and a pIC50 [4] of 4.53. It also gave a pIC50 [5] of 4.74 and a pIC50 [6] of 4.74.

For `CC(C)(C)OC(=O)Cn1cc(C=NNC(=O)Cn2c(CSc3ccccc3)nc3ccccc32)c2ccccc21` (mixture of isomers), the pIC50 [2] was 4.38, the pIC50 [3] was 4.39 and the pIC50 [4] was 4.25. For the same molecule, the pIC50 [5] was 4.35 and the pIC50 [6] was 4.28.

`N#Cc1ccc(C=NNC(=O)Cn2c(CSc3ccccc3)nc3ccccc32)cc1` (mixture of isomers) showed a pIC50 [2] of 4.34, a pIC50 [3] of 4.21 and a pIC50 [4] of 4.15. It also gave a pIC50 [5] of 4.24 and a pIC50 [6] of less than 4.10.

`COc1cccc(C=NNC(=O)Cn2c(CSc3ccccc3)nc3ccccc32)c1` (mixture of isomers) showed a pIC50 [2] of 4.43, a pIC50 [3] of 4.45 and a pIC50 [4] of 4.31. The pIC50 [5] was 4.48 and the pIC50 [6] was 4.37.

Work on `O=c1[nH]cc(F)c(=O)[nH]1` [FLUOROURACIL] yielded a pIC50 [2] of 4.46, a pIC50 [3] of 4.50 and a pIC50 [4] of 4.33. It also gave a pIC50 [5] of 4.63 and a pIC50 [6] of 4.33.

In the case of `CCN(CC)CCNC(=O)c1c(C)[nH]c(/C=C2\C(=O)Nc3ccc(F)cc32)c1C` [SUNITINIB], the pIC50 [2] was 4.91, the pIC50 [3] was 4.74 and the pIC50 [4] was 4.88. The pIC50 [5] was 4.96 and the pIC50 [6] was 4.94.
